# High-throughput results from PubChem.
# In the library only some 2.2% were active in any assay of this set; here they are far more common.
# b-catenin transl = alters nuclear translocation of beta-catenin in HeLa cells | immunofluorescence imaging | nuclear translocation activity, % at 5 µM | 190,000 compounds, 0.3% hits | AID 1665;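 active = nuclear translocation activity above 50% at 5 µM, with a well cell count of 50 or more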;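 also: per-cell ratio of nuclear to cytoplasmic median beta-catenin stain intensity; plate controls were DMSO negative control for no effect and GSK-3 inhibitor IX positive control for full effect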
#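 Assay system: human HeLa cells, native beta-catenin; doses: 5 µM primary, 0.02–20 µM confirmation; incubation: compound treatment 24 h, 37°C, 5% CO2; technique: fluorescence imaging of beta-catenin antibody stain plus DAPI; measure: % activation, nuclear-to-cytoplasmic median beta-catenin signal ratio per cell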
# BaF3 parental = counter-screen for JAK2V617F inhibitors: parental Ba/F3 viability inhibitors | 220,000 compounds, 1.1% hits | inhibition, % at 5.6 µM | CellTiter-Glo ATP luminescence | AID 1486;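 active = inhibition above a per-campaign cutoff, the mean inhibition of all tested compounds plus 3 SD, cut at about 27% in these data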;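 also: 0% = DMSO wells and 100% = JAK Inhibitor I control wells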
# IEC-6 cytotox = IEC-6 cytotoxicity, counter-screen for KLF5 inhibitors. luminescence viability. inhibition, % at 5 µM. 290,000 compounds, 0.78% hits. AID 1825;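 also: 0% = plate median of test compound wells and 100% = cytotoxic reference compound wells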
# Ba/F3 V617F tox = reduce viability of Ba/F3 cells dependent on JAK2V617F; Ba/F3 EpoR-JAK2V617F viability, ATP luminescence; inhibition, % at 5.6 µM; 220,000 compounds, 1.1% hits;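 active = inhibition above the campaign mean plus 3 SD over all tested compounds, cut at about 24% in these data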;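 also: cytokine-independent growth of Ba/F3 cells driven by EpoR plus mutant JAK2; 0% = DMSO-treated cells and 100% = JAK inhibitor I control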
# MT stabilize HCS = microtubule stabilizers in HeLa cells; HeLa tubulin immunostaining HCS, 24 h; share of cells brighter than vehicle mean+2SD; % tubulin-high responders, % at 10 µM; 200,000 compounds, 0.83% hits;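 active = plate Z-score above 3 for both tubulin-high and condensed-nucleus cell shares, with cell loss under 80%, at 10 µM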;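 also: anti alpha tubulin signal scored within the nucleus-defined area of each cell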
# APP 5UTR inh = APP translation inhibition; SH-SY5Y APP 5'UTR-luciferase reporter, luminescence; inhibition, % at 2 µM; 190,000 compounds, 0.82% hits; AID 1285;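 active = inhibition above a set limit, derived from the sample mean plus 3 SD, cut at about 45% in these data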
# IEC-6 tox confirm = confirmation of cytotoxic compounds in rat IEC-6 intestinal epithelial cells. AID 1907. 1,900 compounds, 63% hits. inhibition, % at 5 µM. IEC-6 rat intestinal epithelial viability, luminescence. shares compounds with IEC-6 cytotox;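 also: 0% = vehicle and 100% = reference cytotoxic drug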
# * = called active by the depositor; . = not tested or not shown. Rule as the data show it, unless noted: active = inhibition above about 22%; inactive = the rest.
SMILES,b-catenin transl,BaF3 parental,IEC-6 cytotox,Ba/F3 V617F tox,MT stabilize HCS,APP 5UTR inh,IEC-6 tox confirm
Cc1ccccc1OCC(=O)NNC(=O)Nc1ccc(Cl)cc1,75.7*,7.2,67.1*,1.4,2.8,9.5,29.3*
CCOC(=O)c1c(C)[nH]c(C(=O)OC(C)C(=O)Nc2ccccc2OC)c1C (centres undefined),.,.,10.2,.,.,.,.
Cn1cc([N+](=O)[O-])c(C(=O)Nc2sc3c(c2C#N)CCC3)n1,.,.,91.9*,.,.,.,29.4*
Cc1cccc(NC(=S)NCc2ccccc2Cl)c1C,.,.,9.3,.,.,.,.
CCN(CC)CCn1c2ccccc2c2nc3ccc([N+](=O)[O-])cc3cc21,0.5,76.5*,36.4*,77.7*,.,.,31.6*
Cc1nn2c(NCCN(C)C)c3c(nc2c1-c1ccccc1)CCCC3,1.7,3.5,25.0*,7.3,.,.,0.8
COc1cccc(C2NC(=S)NC(C)=C2C(=O)c2ccccc2)c1OC (centres undefined),132.0*,78.3*,68.3*,84.1*,23.7*,77.6*,50.4*
O=C(C1CCCO1)N1CCN(C(=S)Nc2ccccc2)CC1 (centres undefined),5.1,1.2,8.1,-5.7,4.6,7.5,.
CCCCCCCn1c2c(c(=N)c3c1CCC3)CCCC2,2.7,88.5*,38.1*,99.8*,5.7,22.0,36.9*
CC(=O)Nc1ccc(/C(C)=N\NC(=O)c2ccc(-c3ccccc3)cc2)cc1,0.6,81.5*,25.5*,87.5*,2.1,0.2,-6.1
CC(C)N1CCc2c(sc(NC(=O)c3ccc([N+](=O)[O-])o3)c2C(N)=O)C1,.,.,99.1*,.,.,.,85.9*
Cc1ccc(CNC(=O)CS(=O)(=O)Cc2nc(-c3ccc(C)cc3)oc2C)cc1,.,.,9.7,.,.,.,.
CCCCCCCCCn1c2c(c(=N)c3c1CCC3)CCC2,-5.4,90.9*,44.3*,98.2*,4.1,18.2,50.2*
CSc1ncc(Cl)c(C(=O)Nc2ccc(NC(C)=O)cc2)n1,-2.1,-0.5,3.6,-5.5,4.2,2.2,.
COCCn1c(=S)[nH]c2cc(C(=O)N3CCN(c4ccccc4OC)CC3)ccc2c1=O,0.7,1.6,7.2,-0.8,3.3,7.6,.
Cc1c(/C=N\NC(=O)C2COc3ccccc3O2)c2ccccc2n1C (centres undefined),57.7*,75.7*,80.1*,77.6*,5.9,91.4*,61.4*
CCS(=O)(=O)c1ncc(Cl)c(C(=O)Nc2ccc(S(=O)(=O)N3CCCC(C)C3)cc2)n1 (centres undefined),.,.,101.4*,.,.,.,4.1
COCCCNC(=O)c1c(N)n(-c2ccc3c(c2)OCO3)c2nc3ccccc3nc12,.,6.9,10.3,1.2,3.2,10.2,.
CNc1nc2cc([N+](=O)[O-])c([N+](=O)[O-])cc2nc1NC,0.0,68.6*,39.5*,75.1*,5.5,-18.3,33.7*
COc1ccc(C(CNC(=O)Cc2ccc(-c3ccccc3)cc2)N(C)C)cc1 (centres undefined),.,.,-3.3,.,.,.,.
COC(=O)C1(C)NC(c2ccc(O)cc2)C2C(=O)N(c3ccc(C)cc3)C(=O)C21 (centres undefined),.,.,-7.4,.,.,.,.
CCOc1ccc(S(=O)(=O)Nc2cc(SCC(=O)O)c(O)c3ccccc23)cc1,.,.,49.4*,.,.,.,1.0
COc1cccc2cc(CC(=O)c3ccc(C)cc3C)c(=O)oc12,.,.,-2.0,.,.,.,.
COc1ccc(N(CC(=O)NCCSCc2ccco2)S(=O)(=O)c2ccccc2)cc1OC,.,.,-2.5,.,.,.,.
COCCNC(=O)c1cn(CCOC)c(=O)c2c1c1ccccc1n2C,.,.,-5.8,.,.,.,.
SMILES,b-catenin transl,BaF3 parental,IEC-6 cytotox,Ba/F3 V617F tox,MT stabilize HCS,APP 5UTR inh,IEC-6 tox confirm
Cc1ccc2c(c1)C(=O)C(=O)N2CC1COc2ccccc2O1 (centres undefined),.,.,82.6*,.,.,.,8.9
Cc1ccc2nc(SCC(=O)Nc3cc(C(F)(F)F)ccc3N3CCOCC3)[nH]c2c1,.,74.7*,82.3*,78.5*,21.9*,94.4*,59.8*
Nc1nc(-c2ccccc2)cc(N2CCCCC2)n1,56.0*,77.2*,81.6*,69.8*,13.9*,93.9*,59.1*
CCn1c(C)c(C)c2cc(C(=O)N3CCc4ccccc4C3)ccc21,.,.,46.2*,.,.,.,29.7*
CCOc1ccc(CCNC(=O)C2CCCN(S(=O)(=O)N3CC(C)CC(C)C3)C2)cc1OCC (centres undefined),.,.,-6.0,.,.,.,.
Cc1cccc(-c2nnc3n2N=C(c2ccccc2Br)CS3)c1,-0.2,32.5*,34.0*,37.1*,1.1,-15.8,21.2
CC1(C)N=C(N)N=C(N)N1c1cccc(C(=O)O)c1,-2.4,1.1,36.8*,-0.6,1.3,3.8,2.7
FC(F)(F)Oc1ccc(Nc2nc(N3CCOCC3)nc(N3CCOCC3)n2)cc1,.,.,-3.2,.,.,.,.
NCCCNc1nc(N)c([N+](=O)[O-])c(NC2CCCCC2)n1,.,.,46.5*,.,.,.,43.2*
CCOC(=O)c1ccc(NC(=O)CCSCCc2ccccn2)cc1,-1.2,1.2,-9.0,-0.6,2.9,10.5,.
CC(C)(C)c1ccc(C(=O)Nc2ccc(C(=O)N3CCCC3)cc2)cc1,.,.,1.7,.,.,.,.
CC(C)C(CCNC1CCN(C)CC1)c1ccc(Cl)cc1 (centres undefined),.,.,35.7*,.,.,.,56.5*
Cc1ccccc1-n1ncc2c1CC(C)(C)CC2NC(=O)c1snnc1C (centres undefined),.,.,4.8,.,.,.,.
COc1ccc(N2CCN(CCCn3c(=S)[nH]c4ncccc4c3=O)CC2)cc1,.,4.7,29.8*,0.1,1.8,1.2,19.2
O=C(NS(=O)(=O)Oc1ccccc1F)OC[C@@H]1CCCN2CCCCC12 (some centres undefined),.,.,-7.3,.,.,.,.
COc1ccc(S(=O)(=O)c2ccc(OC)cc2)cc1,-0.7,9.1,0.3,0.1,2.1,-9.8,.
FC(F)(F)c1cnc(Sc2nnc(-c3cccs3)n2CC2CCCO2)c(Cl)c1 (centres undefined),1.8,-0.3,25.2*,1.1,1.3,0.3,33.5*
COc1ccccc1N1CCN(c2ccc3ccccc3n2)CC1,.,.,6.2,.,.,.,.
O=C(Nc1nc(-c2ccncc2)cs1)c1ccco1,-2.0,6.9,-2.4,-1.5,3.5,-7.5,.
Cc1cc2oc(=O)cc(CNc3ccccc3F)c2cc1O,.,.,5.6,.,.,.,.
N=c1c(C(=O)NC2CCCCC2)cc2c(=O)n3ccccc3nc2n1Cc1ccco1,.,.,41.8*,.,.,.,10.2
Nc1nc(-c2cccnc2)nn1C(=O)c1ccccc1Cl,-2.9,-0.6,36.1*,-4.1,1.6,-7.8,3.7
COc1cc(-c2noc(C)c2/C=C/c2cccc([N+](=O)[O-])c2)cc(OC)c1OC,.,.,79.4*,.,.,.,53.7*
CCOC(=O)CSC1=C(C#N)C(c2ccc(C)o2)CC(=O)N1 (centres undefined),37.8,79.3*,82.9*,73.7*,9.7,94.9*,59.0*
CCc1ccc(NC(=O)CSc2nnc(-c3cnccn3)n2C)cc1,.,.,-2.9,.,.,.,.
Cn1c(=O)c(=O)n(C)c2cc([N+](=O)[O-])c(N3CCOCC3)cc21,.,.,2.8,.,.,.,.
O=C(CC1CC2CCC1C2)Nc1nc(-c2ccccn2)cs1 (centres undefined),1.5,7.2,28.7*,4.0,9.7,-37.2,6.4
